Reference: ChEMBL document CHEMBL4014268, “Phenolic Compounds from the Lichen Lobaria orientalis” (J Nat Prod, 2017)
Calls of active or inactive are those of the source.

Tests used:
Format in all cases: functional, cell-based
NCI-H460 = assay: Cytotoxicity against human NCI-H460 cells at 100 ug/ml by SRB assay
Outline: (§1)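 Single-concentration screen at 100 μg/mL against four human cancer lines: HepG2 (liver hepatocellular carcinoma), MCF-7 (breast), NCI-H460 (lung) and HeLa (epithelial carcinoma). Cell viability was read by sulforhodamine B staining, with camptothecin as the positive control.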

HeLa = assay: Cytotoxicity against human HeLa cells at 100 ug/ml by SRB assay; outline: as §1
HepG2 = assay: Cytotoxicity against human HepG2 cells at 100 ug/ml by SRB assay; outline: as §1
MCF7 = assay: Cytotoxicity against human MCF7 cells at 100 ug/ml by SRB assay; outline: as §1

Measured: Activity

COc1cc(C)c2c(c1C=O)Oc1c(c(C)c(O)c3c1[C@@H](OC)OC3=O)OC2=O
inactive: all assays above

Cc1cc(O)cc(OC(=O)c2c(C)cc(O)cc2O)c1
inactive: all assays above

COC(=O)/C=C/c1c(OC)cc(C)c(C(=O)OC)c1Oc1c(O)c(C)c(O)c2c1[C@@H](OC)OC2=O
inactive: all assays above

COc1cc(C)c2c3c1CO[C@H]1OC(=O)c4c(O)c(C)c(c(c41)O3)OC2=O
inactive: all assays above

COC(=O)c1c(C)cc(OC)c(CO)c1Oc1c(O)c(C)c(O)c2c1[C@@H](OC)OC2=O
inactive: all assays above

COC(=O)c1c(C)cc(OC)c(/C=C/C(C)=O)c1Oc1c(O)c(C)c(O)c2c1[C@@H](OC)OC2=O
inactive: all assays above

Cc1cc(O)cc(O)c1C(=O)Oc1cc(O)cc(C)c1C(=O)O
inactive: all assays above
